Test results taken from ChEMBL document CHEMBL3877308, “Design, synthesis and in vitro biological evaluation of oligopeptides targeting E. coli type I signal peptidase (LepB)” (Bioorg Med Chem, 2017).

Key:
Klebsiella pneumoniae = test: Antibacterial activity against wild type Klebsiella pneumoniae […] after 16 to 20 hrs by broth microdilution assay; assay type: functional
Summary of the method: (§1)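 MIC by broth microdilution in cation-adjusted Mueller-Hinton II medium, following EUCAST and CLSI guidelines; panel of Gram-negative strains plus S. aureus ATCC 29213.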

[1] = biological target: Signal peptidase I (Escherichia coli K-12) (UniProt P00803); test: (§2) Inhibition of full length Escherichia coli His6-tagged LepB expressed in Escherichia coli C43(DE3) assessed as residual activity at 0.391 uM using dabcyl-VEVGGTATAGAFSRPGLE-(EDANS) as substrate preincubated for 10 mins followed by substrate addition measured for 2 hrs by FRET assay relative to control
Sequence of Signal peptidase I (Escherichia coli K-12) (P00803 whole entry): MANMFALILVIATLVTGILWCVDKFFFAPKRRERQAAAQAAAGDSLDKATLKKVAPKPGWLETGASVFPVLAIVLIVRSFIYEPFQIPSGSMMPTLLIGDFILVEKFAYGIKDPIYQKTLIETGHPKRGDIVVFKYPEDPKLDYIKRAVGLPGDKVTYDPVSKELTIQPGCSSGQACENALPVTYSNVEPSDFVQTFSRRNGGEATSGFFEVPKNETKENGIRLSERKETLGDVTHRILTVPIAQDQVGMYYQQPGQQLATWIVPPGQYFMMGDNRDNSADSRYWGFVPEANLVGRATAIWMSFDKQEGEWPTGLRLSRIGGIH
Summary of the method: (§3)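 Enzyme came from the membrane fraction, extracted with 1% reduced Triton X-100 and purified by metal-chelation chromatography in 0.5% detergent. FRET pair was dabcyl acceptor and EDANS donor. EcLepB (final about 50 nM) was pre-incubated with compound 10 min at 22 °C. Reaction was then run with 8 µM substrate, following the linear fluorescence increase at 22 °C for 2 h.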

[2] = biological target: Signal peptidase I (Escherichia coli K-12) (UniProt P00803); test: as §2, with “12.5” for “0.391”; summary of the method: as §3
Escherichia coli [3] = test: Antibacterial activity against Escherichia coli CH3130 harboring tolC deletion mutant after 16 to 20 hrs by broth microdilution assay; assay type: functional
Summary of the method: (§4)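 Broth microdilution MIC in cation-adjusted Mueller-Hinton II medium, following EUCAST and CLSI guidelines; tested on a panel of Gram-negative strains plus S. aureus ATCC 29213 (wild-type).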

Escherichia coli [4] = test: Antibacterial activity against Escherichia coli D22 harboring lpxC mutant after 16 to 20 hrs by broth microdilution assay; assay type: functional; summary of the method: as §4
Pseudomonas aeruginosa [5] = test: Antibacterial activity against wild type Pseudomonas aeruginosa PAO1 after 16 to 20 hrs by broth microdilution assay; assay type: functional; summary of the method: as §1
Escherichia coli [6] = test: Antibacterial activity against wild type Escherichia coli ATCC 25922 after 16 to 20 hrs by broth microdilution assay; assay type: functional; summary of the method: as §1
Pseudomonas aeruginosa [7] = test: Antibacterial activity against wild type Pseudomonas aeruginosa PAO750 harboring efflux defective mutant after 16 to 20 hrs by broth microdilution assay; assay type: functional; summary of the method: as §4
[8] = biological target: Signal peptidase I (Escherichia coli K-12) (UniProt P00803); test: as §2, with “0.0488” for “0.391”; summary of the method: as §3
[9] = Cytotoxicity against human HepG2 cells assessed as reduction in cell viability after 72 hrs by fluorescein diacetate dye based fluorometric microculture assay; assay type: toxicity
Summary of the method: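 FMCA on HepG2 cells read at 72 h. Survival index (%) is fluorescence in test wells as percent of control cultures, with blank values subtracted. IC50 was obtained by non-linear regression of log concentration-effect curves.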

[10] = biological target: Signal peptidase I (Escherichia coli K-12) (UniProt P00803); test: as §2, with “1.56” for “0.391”; summary of the method: as §3
[11] = biological target: Signal peptidase I (Escherichia coli K-12) (UniProt P00803); test: as §2, with “3.13” for “0.391”; summary of the method: as §3
Staphylococcus aureus = test: Antibacterial activity against wild type Staphylococcus aureus ATCC 29213 after 16 to 20 hrs by broth microdilution assay; assay type: functional; summary of the method: as §1
[12] = biological target: Signal peptidase I (Escherichia coli K-12) (UniProt P00803); test: Inhibition of full length Escherichia coli His6-tagged LepB expressed in Escherichia coli C43(DE3) assessed as residual activity at 50 uM using dabcyl-VEVGGTATAGAFSRPGLE-(EDANS) as substrate preincubated for 10 mins followed by substrate addition measured for 2 hrs by FRET assay relative to control; summary of the method: as §3
[13] = biological target: Signal peptidase I (Escherichia coli K-12) (UniProt P00803); test: as §2, with “0.195” for “0.391”; summary of the method: as §3
Signal peptidase I = Signal peptidase I (Escherichia coli K-12, UniProt P00803); test: Inhibition of full length Escherichia coli His6-tagged LepB expressed in Escherichia coli C43(DE3) using dabcyl-VEVGGTATAGAFSRPGLE-(EDANS) as substrate preincubated for 10 mins followed by substrate addition measured for 2 hrs by FRET assay
Sequence of Signal peptidase I (P00803 whole entry): as above
Summary of the method: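 Enzyme extracted from the membrane fraction with 1% reduced Triton X-100 and purified by metal-chelation chromatography in 0.5% detergent. Enzyme (final ~50 nM) was pre-incubated with compound for 10 min at 22 °C. The linear rise in EDANS donor fluorescence (dabcyl acceptor) was then followed at 22 °C for 2 h. IC50 came from non-linear regression of sigmoidal rate-versus-concentration curves.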

[14] = biological target: Signal peptidase I (Escherichia coli K-12) (UniProt P00803); test: as §2, with “0.781” for “0.391”; summary of the method: as §3
Acinetobacter baumannii = test: Antibacterial activity against wild type Acinetobacter baumannii ATCC 19606 after 16 to 20 hrs by broth microdilution assay; assay type: functional; summary of the method: as §1
[15] = biological target: Signal peptidase I (Escherichia coli K-12) (UniProt P00803); test: as §2, with “0.0977” for “0.391”; summary of the method: as §3
[16] = biological target: Signal peptidase I (Escherichia coli K-12) (UniProt P00803); test: Inhibition of full length Escherichia coli His6-tagged LepB expressed in Escherichia coli C43(DE3) at 100 uM using dabcyl-VEVGGTATAGAFSRPGLE-(EDANS) as substrate preincubated for 10 mins followed by substrate addition measured for 2 hrs by FRET assay relative to control; summary of the method: as §3
[17] = biological target: Signal peptidase I (Escherichia coli K-12) (UniProt P00803); test: as §2, with “0.0244” for “0.391”; summary of the method: as §3
[18] = biological target: Signal peptidase I (Escherichia coli K-12) (UniProt P00803); test: Inhibition of full length Escherichia coli His6-tagged LepB expressed in Escherichia coli C43(DE3) assessed as residual activity at 25 uM using dabcyl-VEVGGTATAGAFSRPGLE-(EDANS) as substrate preincubated for 10 mins followed by substrate addition measured for 2 hrs by FRET assay relative to control; summary of the method: as §3
[19] = biological target: Signal peptidase I (Escherichia coli K-12) (UniProt P00803); test: as §2, with “6.25” for “0.391”; summary of the method: as §3
[20] = biological target: Signal peptidase I (Escherichia coli K-12) (UniProt P00803); test: Inhibition of full length Escherichia coli His6-tagged LepB expressed in Escherichia coli C43(DE3) assessed as residual activity at 100 uM using dabcyl-VEVGGTATAGAFSRPGLE-(EDANS) as substrate preincubated for 10 mins followed by substrate addition measured for 2 hrs by FRET assay relative to control; summary of the method: as §3

## CC(O)[C@H](NC(=O)[C@@H]1CCCN1)C(=O)N[C@@H](C)C(=O)N[C@@H](CC(N)=O)C(=O)N[C@@H](C)B1O[C@@H]2C[C@@H]3C[C@@H](C3(C)C)[C@]2(C)O1 (single isomer, unassigned)
Klebsiella pneumoniae
  MIC: > 64 µg/mL
[1]
  Activity: 95%
[2]
  Activity: 67.2%
Escherichia coli [3]
  MIC: > 64 µg/mL
Escherichia coli [4]
  MIC: > 64 µg/mL
Pseudomonas aeruginosa [5]
  MIC: > 64 µg/mL
Escherichia coli [6]
  MIC: > 64 µg/mL
Pseudomonas aeruginosa [7]
  MIC: > 64 µg/mL
[8]
  Activity: 96.7%
[9]
  IC50 at 72 h: > 64 µM
[10]
  Activity: 90.7%
[11]
  Activity: 88.6%
Staphylococcus aureus
  MIC: > 64 µg/mL
[12]
  Activity: 35.6%
[13]
  Activity: 95.4%
Signal peptidase I
  IC50: 26 µM
[14]
  Activity: 95%
Acinetobacter baumannii
  MIC: > 64 µg/mL
[15]
  Activity: 96%
[16]
  inhibition: > 50%
[17]
  Activity: 92.7%
[18]
  Activity: 56.9%
[19]
  Activity: 85.8%
[20]
  Activity: 25.1%
